Screening results: PubChem BioAssay, several laboratories
Hits are enriched below; roughly 8.7% of the tested compounds scored in any of these assays.
PostGolgi yeast: phenotypic screen on post-Golgi transport, primary screen; post-Golgi transport phenotypic cell assay; inhibition, % at 10 µM; hit rate 0.9% among 98,000; AID 739, 2007;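 note: yeast cells grown in 1536-well plates; yeast grown about 18 h at 30C before absorbance read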
Cav3 T inh: Cav3.2 calcium influx blockers – cell-based, Fluo-4 calcium fluorescence, FDSS, MLSMR library, primary screen | B-score at 10 µM | hit rate 4% among 100,000 | Cav3.2-expressing cells; active compounds read low | Voltage-dependent T-type calcium channel subunit alpha-1H (Homo sapiens), O95180;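 active = single-dose well whose peak fluorescence ratio is a statistical outlier from its plate by either plate-standardised score or position-corrected B-score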
Pyk2 oligo antag: antagonists of Pyk2 self-association, primary screen, Q293 cells, FERM NanoBiT luminescence, HTS; Protein-tyrosine kinase 2-beta (Homo sapiens), Q14289; active compounds read low; z-score (the deposit names both 25 µM and 10 µM); hit rate 0.83% among 99,000;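 active = Z-score of -3 or lower, scaled per plate to the spread of control and sample wells; inactive = z-score above -3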;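 note: negative z-score means lost luminescence so less FERM oligomerization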
PostGolgi ctrl: growth inhibition of yeast control strain, primary screen, counter-screen for post-Golgi transport modulator project | hit rate 5% among 98,000 | efflux-deficient yeast background strain, growth absorbance A615, 16 h | AID 738, 2007 | inhibition, % at 10 µM
Ecoli WT expand: growth inhibitors of wild-type E. coli, primary screen, strain BW25113, expanded library, OD600; OD600 absorbance; growth inhibition, % at 100 µM; hit rate 0.15% among 98,000;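 active = growth inhibition above about 50% at one test dose, limit read from the data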;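 note: growth measured after 20 h incubation at 37 °C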
Ecoli tolC: growth inhibitors of E. coli tolC mutant, primary screen, strain BW25113 ΔtolC::kan, 384-well; hit rate 2.2% among 65,000; growth inhibition, % at 10 µM (by protocol); AID 573, 2007; OD615;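 active = growth inhibition at or above a cutoff equal to the mean over every tested compound plus 3 SD, cut at about 60% in these data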;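 note: growth measured after 20 h incubation at 37 °C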
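Test system: E. coli BW25113 ΔtolC::kan bacteria | Medium: Kanamycin-containing LB broth (50 µg/mL) | Dosing: One dose of 10 µM final | Times: 20 h incubation with compound, 37 °C | Detection: Optical density read at 615 nm | Read-out basis: Percent growth inhibition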
The depositor's hits bear a star; / = not tested or not shown. Cut-off read from the data, not from the text of the source, unless noted: active = inhibition above about 30%; inactive = the rest.

SMILES	PostGolgi yeast	Cav3 T inh	Pyk2 oligo antag	PostGolgi ctrl	Ecoli WT expand	Ecoli tolC
O=C1Nc2ccccc2C12OCC1(CO2)COC2(OC1)C(=O)Nc1ccccc12 (configuration not stated)	4	-0.87	-2.8	-2	2	-4
O=C(NNS(=O)(=O)c1ccc(Cl)cc1)c1cnn(-c2ccccc2)c1-n1cccc1	-2	-2.6	0.03	26	7	/
CC(C)(C)NS(=O)(=O)c1ccc(CCC(=O)O)cc1	-11	-0.011	0.83	8	2	-13
NS(=O)(=O)c1ccc(CCNC2CC(=O)N(Cc3ccccc3)C2=O)cc1 (configuration not stated)	-3	0.022	-0.33	32*	-4	-13
COc1cccc(NC(=O)N2CCN(c3cccc(C)c3C)CC2)c1	-7	-7*	-0.62	-1	-6	72*
COc1ccc(-c2nnc(SCC(=O)c3cccs3)o2)cc1	-1	-5.2*	2.6	0	-5	8
O=C(NNC1=C(C(=O)C(F)(F)F)CCC1)c1ccc(Br)cc1	2	-5.1*	-0.15	-1	19	/
CN(c1ccc(Cl)cc1)c1cc(=O)n(C)c2ccccc12	1	-3.4	-1.3	64*	11	31
NC(=O)CCn1nc(-c2ccccc2)c2ccccc2c1=O	9	-0.036	-0.2	-4	1	-2
CCCCOc1ccc(-c2c(C#N)c(N)nc(SCC(N)=O)c2C#N)cc1	1	/	-0.36	13	1	70*
CCCCCCNC(=O)n1cc(F)c(=O)[nH]c1=O	/	-0.67	/	/	/	/
COc1nc(-c2ccccc2)cc(-c2ccc(OC)c(OC)c2)n1	7	-2.4	-1.8	38*	-22	33
Cc1cc2cc(CN(Cc3ccc4c(c3)OCO4)C(=O)c3ccco3)c(=O)[nH]c2cc1C	0	-6.3*	0.08	-2	-12	53
O=c1[nH]c2ccccc2n1CCCN1CCN(C(c2ccccc2)c2ccccc2)CC1	/	-5*	/	/	/	4
Fc1ccc(C(c2nnnn2CCc2ccccc2)N2CCCc3ccccc32)cc1 (configuration not stated)	6	-7.9*	-0.45	18	-13	/
C#CCOCCOCCOCCNc1nc(N2CCOCC2)nc(N2CCN(C(=O)[C@H]([C@@H](C)CC)n3cc([C@@H](N)CC(C)C)nn3)CC2)n1	/	-0.11	/	/	/	/
O=C(Nc1nc(-c2ccccc2)cs1)C1CCCN(S(=O)(=O)c2cccc([N+](=O)[O-])c2)C1 (configuration not stated)	-5	-6.1*	-0.36	5	0	/
CCOc1cccc(OCCCNCCCOC)c1	1	-0.56	0.17	9	0	-17
COc1ccc2c(c1)CCc1c(C(=O)N3CC4(C)CC3CC(C)(C)C4)noc1-2 (configuration not stated)	-7	-1.9	-1.5	38*	-16	59
COc1ccc(CNc2nc(SCc3cc(=O)n4cc(Cl)ccc4n3)nc3ccccc23)cc1	/	/	0.54	/	/	/
COc1ccc(-n2c(Cc3cccn3C)nnc2SCC(=O)Nc2ccccc2C)cc1	1	-6.4*	/	15	-1	16
COCCN1C(=O)N[C@@H](CCc2ccccc2)[C@H](C(=O)OC)[C@H]1C	/	1.1	/	/	/	/
O=C(CSc1nnc(-c2ccccc2Br)o1)N1CCc2ccccc2C1	-11	-1.3	2.2	2	-20	14
COc1ccc(C2=NOC(C(=O)NCc3ccccc3)C2)cc1 (configuration not stated)	4	/	0.63	-10	-5	-13
Cc1ccc(-n2nnnc2Sc2nc([N+](=O)[O-])nn2C)cc1C	2	0.33	-0.8	8	2	/
CCOC(=O)C[C@H]1c2cc(F)ccc2S(=O)(=O)N1Cc1ccc(OC)cc1	/	-0.055	/	/	/	/
Cc1ccc2cccc(Oc3nnnn3-c3ccccc3)c2n1	18	-2.7	-1.6	30*	5	5
CCn1c(=O)cc(OCC(=O)Nc2ccc(C)cn2)c2ccccc21	-3	-0.53	-0.46	18	-2	0
O=C(c1cccs1)N1N=C(c2ccccc2)CC1c1ccccc1 (configuration not stated)	1	-1.2	-1.1	69*	-4	/
O=C(Nc1cccnc1)C(Cc1ccccc1)n1cccc1 (configuration not stated)	-1	0.26	/	20	1	10
